These results are taken from ChEMBL document CHEMBL1151164, “New prostanoids with cytotoxic activity from Taiwanese octocoral Clavularia viridis” (J Nat Prod, 2004).

One assay has as its system PC-3. Kind of assay: Cytotoxicity against human PC3 cells after 72 hrs by SRB assay. Type of assay: functional, cell-based. Conditions: PC-3, 48 h, in the assay text read “48 hrs” for “72 hrs”. In a few lines: (§1)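 Cells seeded in RPMI 1640 with 5% FBS at 37 °C, 5% CO2; after 24 h, two plates per line fixed in situ with TCA as time-zero. Drug added, then 48 h further incubation at 37 °C. Fixed with cold TCA, stained with 0.4% w/v SRB in 1% acetic acid, bound dye solubilized in 10 mM trizma base, absorbance 515 nm. IC50 = concentration halving absorbance versus untreated cells.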
A general note: The SRB assay estimates cell density from bound dye.

A further assay deals with HT-29. Kind of assay: Cytotoxicity against human HT-29 cells after 72 hrs by SRB assay. Type of assay: functional, cell-based. Conditions: HT-29, 48 h, in the assay text read “48 hrs” for “72 hrs”. In a few lines: as §1

Usually IC50 stands for the midpoint of a concentration-inhibition curve.

In turn, `CCCCC/C=C\C[C@@]1(O)C=C(Cl)C(=O)/C1=C\C=C\CCCC(=O)OC` [CHLOROVULONE II] registered an IC50 with PC-3 of 0.8 µM. In other words, the sub-micromolar range.
With `CCCCC/C=C\C[C@]1(O)C=CC(=O)/C1=C\C=C\CCCC(=O)OC`, the IC50 stood at 7.9 µM with HT-29 and 3.9 µM in the assay with PC-3.
Regarding `CCCCC/C=C\C[C@@]1(O)C=C(Cl)C(=O)/C1=C/C=C/CCCC(=O)OC` [CHLOROVULONE III], the half-maximal inhibitory concentration (IC50) in the assay with HT-29 was determined as 2.7 µM; in the assay with PC-3, 1.9 µM.
The like results for `CCCCC/C=C\C[C@@]1(O)C=C(I)C(=O)/C1=C/C=C/CCCC(=O)OC` [IODOVULONE II] were, in that order, 6.5 µM and 3.9 µM.
Consider `CCCCC/C=C\C[C@]1(O)C=CC(=O)/C1=C/C=C/CCCC(=O)OC`, for which the IC50 in the assay with HT-29 turned out to be 4.1 µM; in the assay with PC-3 it was 5.4 µM.
Take `CCCCC/C=C\C[C@@]1(O)C=C(I)C(=O)/C1=C\C=C\CCCC(=O)OC` [IODOVULONE III]: the half-maximal inhibitory concentration (IC50) in the assay with HT-29 was more than 10 µM; with PC-3, 6.7 µM.
`CCCCC/C=C\C[C@]1(O)C=CC(=O)/C1=C/C=C\CCCC(=O)OC`: the IC50 in the assay on HT-29 worked out at 6 µM; in the assay on PC-3, 7.2 µM.
For `CCCCC/C=C\C[C@]1(OC(C)=O)C=CC(=O)/C1=C/C=C/CCCC(=O)OC` [CLAVIRIDENONE E], the concentration for half-maximal inhibition (IC50) in the assay on HT-29 was more than 10 µM; in the assay on PC-3, 3.5 µM.
Consider `CCCCC/C=C\C[C@@]1(O)C=C(Br)C(=O)/C1=C/C=C/CCCC(=O)OC` [BROMOVULONE II], for which the IC50 in the assay with HT-29 came out at 5.4 µM; in the assay on PC-3 it was 5.6 µM.
With `CCCCC/C=C\C[C@@]1(O)C=C(Br)C(=O)/C1=C\C=C\CCCC(=O)OC` [BROMOCLAVULONE III], the IC50 in the assay with HT-29 and in the assay on PC-3 was 0.5 µM in each case.
